Assay results from ChEMBL document CHEMBL1155720, “Antioxidant principles from Bauhinia tarapotensis” (J Nat Prod, 2001).

Key:
Assay type in all cases: functional
[1] = Antioxidant activity assessed as trolox equivalents of ABTS radical scavenging activity by TEAC assay
Summary of the method: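 ABTS•+ made from 7 mM ABTS in water with 2.45 mM potassium persulfate, kept 12 h in the dark at room temperature. Diluted in PBS pH 7.4 to A734 0.70 and equilibrated at 30 °C. Samples in methanol at 0.3–2 mM, 10 µL added to 1 mL ABTS•+. Percent inhibition of A734 measured against a methanol blank, in triplicate, and plotted against concentration. TEAC is the Trolox concentration giving the same inhibition as 1 mM compound.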

[2] = Antioxidant activity against beta-carotene and linoleic acid assessed asbleaching of beta-carotene at 60 mins by autooxidation assay
Summary of the method: (§1)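 β-carotene bleaching (Pratt method): linolenic acid 20 mg and Tween 20 200 mg plus β-carotene 2 mg in 10 mL CHCl3. CHCl3 removed, then 50 mL oxygen-saturated distilled water added. Samples oxidized at 50 °C for 3 h, A470 read at intervals. AA = 100[1 − (A0 − At)/(A00 − A0t)], comparing absorbance at start and at time t with and without compound.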

[3] = Antioxidant activity against beta-carotene and linoleic acid assessed asbleaching of beta-carotene at 120 mins by autooxidation assay; summary of the method: as §1
[4] = system: Radical scavenging activity; assay: Antioxidant activity assessed as DPPH free radical scavenging activity after 30 mins
Summary of the method: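 Pure compound in methanol, 30 µL added to 3 mL of 0.004% DPPH in MeOH. A517 read after 30 min and percent inhibition calculated. IC50 is the concentration scavenging 50% of DPPH radical.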

Row | IC50 [4] [µM] | Structure (SMILES) | Activity [1] | Activity [2] | Activity [3]
1 | – | O=c1cc(-c2ccc(O[C@@H]3O[C@H](CO)[C@@H](O)[C@H](O)[C@H]3O)c(O)c2)oc2cc(O)cc(O)c12 | 0.445 | 16.2 | 10
2 | – | O=C(O)c1c[nH]c2ccccc12 | 0.092 | -10.1 | -6.5
3 | – | C[C@@H]1O[C@@H](OC[C@H]2O[C@@H](Oc3c(-c4ccc(O)c(O)c4)oc4cc(O)cc(O)c4c3=O)[C@H](O)[C@@H](O)[C@@H]2O)[C@H](O)[C@H](O)[C@H]1O | 2.42 | – | –
4 | – | Cc1cc(C(C)(C)C)c(O)c(C(C)(C)C)c1 | – | 63.9 | 62.5
5 | 1.3 | C[C@@H]1O[C@@H](O[C@@H]2[C@@H](O)[C@H](OCCc3ccc(O)c(O)c3)O[C@H](COC(=O)/C=C/c3ccc(O)c(O)c3)[C@H]2O)[C@H](O)[C@H](O)[C@H]1O [ISOACTEOSIDE] | 1.23 | 24.6 | 7.2
6 | – | O=C1C=C[C@H](O)C[C@@]1(O)CCO (relative stereo) | 0.076 | 43 | 9.7
7 | 20.3 | COc1cc([C@H]2OC[C@]3(O[C@@H]4O[C@H](CO)[C@@H](O)[C@H](O)[C@H]4O)[C@@H](c4ccc(O)c(OC)c4)OC[C@H]23)ccc1O | 0.935 | 10.7 | 8.5
8 | 10.5 | COc1cc([C@@H]2c3cc(O)c(OC)cc3C[C@H](CO)[C@H]2CO[C@@H]2O[C@H](CO)[C@@H](O)[C@H](O)[C@H]2O)ccc1O | 0.826 | -10 | -6.2
9 | – | O=C(O)/C=C/c1ccc(O)c(O)c1 | 1.26 | – | –
10 | – | O=C(/C=C/c1ccc(O)c(O)c1)OCC(O)(CO)C(O)C(=O)O (stereo not drawn) | 0.484 | 25.2 | 20.5
